How the values were obtained:
[1] = tested on: DU-145; test: Growth inhibition of human DU145 cells administered after 3 days; type: functional, cell-based; conditions: DU-145, 72 h
How it was run: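 DU145 in RPMI 1640 with 10% FCS; 1 × 10⁵ cells per well in 24-well plates, compound added 4 h after seeding. After 3 days the adherent sheet was washed twice with PBS and harvested in 0.14 M NaOH, and protein content measured. IC50 is the mean of three experiments.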

[2] = Growth inhibition of HPEN cells administered after 3 days; type: cell-based; conditions: Homo sapiens, 72 h
How it was run: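 HPENC in PrEGM with supplement and 10% FCS; 1 × 10⁵ cells per well in 24-well plates, compound added 4 h after seeding once adhered. After 3 days, growth read as protein content. IC50 is the mean of three experiments.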

[3] = Growth inhibition of human androgen-resistant ME cells after 3 days; type: functional; conditions: 72 h
How it was run: (§1)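 MOP (androgen-sensitive, LNCaP grown long-term in steroid-deprived medium) and ME (from regrown MOP xenografts under androgen) in RPMI 1640 with 5% charcoal-treated FCS. Seeded 1 × 10⁵ cells per well in 24-well plates, compound added at 4 h, cell count by Coulter counter after 3 days. IC50 is the mean of three experiments.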

[4] = Reversal of growth inhibition in HPEN cells assessed as increase in cell number at 10 uM after 8 days; type: cell-based; conditions: human, 192 h
How it was run: (§2)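 Cells seeded in six wells and treated from 4 h after seeding. Two wells were left in the original drug-containing medium for a further 5 days. Growth measured on day 8 as protein content of adherent cells and expressed as the day 8/day 3 ratio. EtOH vehicle controls were handled identically. Two experiments in duplicate.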

[5] = Growth inhibition of HPEN cells at 10 uM after 3 days; type: cell-based; conditions: human
How it was run: (§3)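 Cells seeded at 1 × 10⁵ per well in 24-well plates; compound added 4 h post-seeding and left for 3 days. Growth inhibition measured as protein content relative to control. HPENC values are means of three experiments in duplicate; DU145 values are means of five experiments in duplicate.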

[6] = Growth inhibition of human androgen-sensitive MOP cells after 3 days; type: functional; conditions: 72 h; how it was run: as §1
[7] = tested on: DU-145; test: Reversal of growth inhibition in human DU145 cells assessed as increase in cell number at 10 uM after 8 days; type: functional; how it was run: as §2
[8] = tested on: DU-145; test: Growth inhibition of human DU145 cells at 15 uM after 3 days; type: functional; conditions: DU-145, 72 h
How it was run: (§4)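 Vehicle controls received 0.5% EtOH. Cells seeded at 1 × 10⁵ per well, compound added at 4 h. Growth inhibition measured by protein content at day 3; two experiments, each in duplicate.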

[9] = molecular target: T1, Aldehyde dehydrogenase, dimeric NADP-preferring (Homo sapiens) (UniProt P30838); test: Inhibition of ALDH3 in human DU145 cells at 7.5 uM after 3 days; type: cell-based; conditions: DU-145
T1 sequence (whole entry): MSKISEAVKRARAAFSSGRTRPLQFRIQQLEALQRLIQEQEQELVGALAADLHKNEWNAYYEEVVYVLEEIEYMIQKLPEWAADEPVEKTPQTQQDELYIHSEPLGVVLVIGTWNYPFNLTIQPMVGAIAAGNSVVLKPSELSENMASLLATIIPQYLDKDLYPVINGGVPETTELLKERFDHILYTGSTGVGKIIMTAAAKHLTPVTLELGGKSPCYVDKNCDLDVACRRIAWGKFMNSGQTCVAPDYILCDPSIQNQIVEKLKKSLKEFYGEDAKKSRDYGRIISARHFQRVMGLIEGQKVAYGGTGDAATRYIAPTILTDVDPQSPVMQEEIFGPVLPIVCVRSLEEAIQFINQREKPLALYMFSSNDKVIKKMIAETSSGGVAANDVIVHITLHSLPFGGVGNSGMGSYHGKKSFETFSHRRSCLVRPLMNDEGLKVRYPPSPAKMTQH
How it was run: (§5)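 DU145 treated for 3 days, trypsinised, washed in PBS and lysed in 60 mM sodium phosphate pH 7 with 1% Triton X-100 and 1 mM EDTA, 30 min at 4 °C; lysate spun at 48,000g for 30 min. ALDH1: supernatant in phosphate pH 8.5, 1 mM EDTA, 100 mM KCl, 2.35 mM NAD, propanal substrate. ALDH3: 5 mM benzaldehyde, 2.5 mM NADP, 1 mM pyrazole. Two experiments in duplicate.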

[10] = Reversal of growth inhibition in HPEN cells assessed as increase in cell number at 10 uM on day 3 replaced with fresh medium without drug and measured after 8 days; type: cell-based; conditions: human, 192 h
How it was run: (§6)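 Cells were treated for 3 days. The medium was then aspirated, the sheet washed with PBS and fresh drug-free medium added, followed by 5 more days of culture. Growth measured on day 8 as adherent-cell protein and expressed relative to the day-3 protein content of parallel wells. Two experiments in duplicate.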

[11] = tested on: DU-145; test: Growth inhibition of human DU145 cells at 5 uM after 3 days; type: functional; conditions: DU-145, 72 h; how it was run: as §3
[12] = Reversal of growth inhibition in HPEN cells assessed as increase in cell number at 15 uM on day 3 replaced with fresh medium without drug and measured after 8 days; type: cell-based; conditions: human, 192 h; how it was run: as §6
[13] = Growth inhibition of HPEN cells at 5 uM after 3 days; type: cell-based; conditions: human; how it was run: as §3
[14] = molecular target: T2, Aldehyde dehydrogenase 1A1 (Homo sapiens) (UniProt P00352); test: Inhibition of ALDH1 in human DU145 cells at 5 uM after 3 days; type: cell-based; conditions: DU-145; how it was run: as §5
T2 sequence (whole entry): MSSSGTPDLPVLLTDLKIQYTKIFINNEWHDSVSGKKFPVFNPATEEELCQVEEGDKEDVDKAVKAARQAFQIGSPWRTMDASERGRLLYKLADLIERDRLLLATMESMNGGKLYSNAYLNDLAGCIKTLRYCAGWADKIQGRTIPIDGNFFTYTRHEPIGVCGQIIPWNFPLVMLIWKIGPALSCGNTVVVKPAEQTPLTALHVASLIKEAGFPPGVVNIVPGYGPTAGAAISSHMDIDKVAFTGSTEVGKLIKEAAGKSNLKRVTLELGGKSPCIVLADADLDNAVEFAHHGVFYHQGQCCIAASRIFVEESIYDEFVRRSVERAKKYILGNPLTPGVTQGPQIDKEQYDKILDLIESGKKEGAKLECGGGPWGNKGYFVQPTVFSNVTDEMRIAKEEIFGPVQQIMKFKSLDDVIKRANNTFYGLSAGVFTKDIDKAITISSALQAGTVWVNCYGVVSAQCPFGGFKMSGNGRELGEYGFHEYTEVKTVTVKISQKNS

[15] = molecular target: T3, Aldehyde dehydrogenase 1, mitochondrial (Saccharomyces cerevisiae) (UniProt P22281); test: Inhibition of yeast ALDH1 at 600 uM
T3 sequence (whole entry): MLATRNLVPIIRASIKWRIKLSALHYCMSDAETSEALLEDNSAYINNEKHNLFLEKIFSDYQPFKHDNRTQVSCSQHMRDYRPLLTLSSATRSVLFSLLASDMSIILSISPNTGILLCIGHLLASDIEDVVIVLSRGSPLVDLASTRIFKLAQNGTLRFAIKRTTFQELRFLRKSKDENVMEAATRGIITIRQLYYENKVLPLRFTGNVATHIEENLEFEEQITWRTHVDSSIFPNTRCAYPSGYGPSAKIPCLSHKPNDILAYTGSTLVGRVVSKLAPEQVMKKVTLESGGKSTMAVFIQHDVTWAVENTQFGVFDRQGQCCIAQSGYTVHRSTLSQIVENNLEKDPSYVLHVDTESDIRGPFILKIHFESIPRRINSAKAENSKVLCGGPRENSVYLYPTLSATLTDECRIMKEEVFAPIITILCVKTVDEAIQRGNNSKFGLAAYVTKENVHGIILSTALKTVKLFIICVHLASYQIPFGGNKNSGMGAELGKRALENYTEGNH

[16] = tested on: DU-145; test: Reversal of growth inhibition in human DU145 cells assessed as increase in cell number at 15 uM on day 3 replaced with fresh medium without drug and measured after 8 days; type: functional; how it was run: as §6
[17] = molecular target: T2, Aldehyde dehydrogenase 1A1 (Homo sapiens); test: Inhibition of ALDH1 in human DU145 cells at 2.5 uM after 3 days; type: cell-based; conditions: DU-145; how it was run: as §5
[18] = tested on: MRC5; test: Growth inhibition of human MRC5 cells; type: cell-based
[19] = tested on: DU-145; test: Reversal of growth inhibition in human DU145 cells assessed as increase in cell number at 10 uM on day 3 replaced with fresh medium without drug and measured after 8 days; type: functional; how it was run: as §6
[20] = molecular target: T1, Aldehyde dehydrogenase, dimeric NADP-preferring (Homo sapiens); test: Inhibition of ALDH3 in human DU145 cells at 5 uM after 3 days; type: cell-based; conditions: DU-145; how it was run: as §5
[21] = Growth inhibition of HPEN cells at 15 uM after 3 days; type: cell-based; conditions: human; how it was run: as §4
[22] = Growth inhibition of HPEN cells at 2 uM after 3 days; type: cell-based; conditions: human; how it was run: as §3
[23] = tested on: DU-145; test: Growth inhibition of human DU145 cells at 10 uM after 3 days; type: functional; conditions: DU-145, 72 h; how it was run: as §3
[24] = tested on: BaF3; test: Induction of apoptosis in mouse BAF3 cells overexpressing bcl2; type: functional, cell-based
[25] = tested on: DU-145; test: Growth inhibition of human DU145 cells at 2 uM after 3 days; type: functional; conditions: DU-145, 72 h; how it was run: as §3
[26] = molecular target: T1, Aldehyde dehydrogenase, dimeric NADP-preferring (Homo sapiens); test: Inhibition of ALDH3 in human DU145 cells at 2.5 uM after 3 days; type: cell-based; conditions: DU-145; how it was run: as §5
[27] = Reversal of growth inhibition in HPEN cells assessed as increase in cell number at 15 uM after 8 days; type: cell-based; conditions: human, 192 h; how it was run: as §2
[28] = molecular target: T2, Aldehyde dehydrogenase 1A1 (Homo sapiens); test: Inhibition of ALDH1 in human DU145 cells at 7.5 uM after 3 days; type: cell-based; conditions: DU-145; how it was run: as §5
[29] = tested on: DU-145; test: Reversal of growth inhibition in human DU145 cells assessed as increase in cell number at 15 uM after 8 days; type: functional; how it was run: as §2

Question: For `CSC(C#CC(C)(C)N1CCOCC1)=[N+](C)C`, which IC50 [1] is on record?
Answer: The IC50 was > 100 µM.

Question: Which IC50 [1] does the source give for `CSC(=O)C#CC(C)(C)N(Cc1ccccc1)Cc1ccccc1` here?
Answer: Its IC50 is 7 µM.

Question: What does the source list for `CSC(=O)C#CC(C)(C)[N+](C)(C)C`?
Answer: IC50 [1]: > 600 µM; IC50 [2]: 590 µM

Question: For `CSC(=O)C#CC(C)(C)N1CCCCC1`, which IC50 [1] is on record?
Answer: The IC50 was 22 µM.

Question: Which IC50 [1] does the source give for `CSC(=O)C#CC(C)(C)N1CCCC1` here?
Answer: Its IC50 is 6.7 µM.

Question: With `CSC(=O)C#CC(C)(C)N1CCSCC1` as the molecule, how does the IC50 [1] read?
Answer: Its IC50 is 54 µM.

Question: With `CSC(=O)C#CC(C)(C)N1CCc2ccccc21` as the molecule, how does the IC50 [1] read?
Answer: Its IC50 is 7 µM.

Question: Which IC50 [3] does the source give for `CSC(=O)C#CC(C)(C)N1CCOCC1` here?
Answer: Its IC50 is 10 µM.

Question: And the Activity [4]?
Answer: Its Activity is 0.4.

Question: What about the inhibition at 72 h, 10 µM [5] of the same molecule?
Answer: The inhibition at 72 h, 10 µM was 11%.

Question: What about the IC50 [6] of the same molecule?
Answer: The IC50 was 10 µM.

Question: And the IC50 [1]?
Answer: The IC50 was 9.3 µM.

Question: And the Activity [7]?
Answer: The Activity was 3.

Question: And the inhibition at 15 µM [8]?
Answer: Its inhibition at 15 µM is 88%.

Question: What about the inhibition [9] of the same molecule?
Answer: The inhibition was 78%.

Question: What about the Activity [10] of the same molecule?
Answer: The Activity was 1.6.

Question: And the inhibition at 5 µM [11]?
Answer: Its inhibition at 5 µM is 8%.

Question: And the Activity [12]?
Answer: The Activity was 2.6.

Question: What about the inhibition at 72 h, 5 µM [13] of the same molecule?
Answer: The inhibition at 72 h, 5 µM was 6%.

Question: And the inhibition [14]?
Answer: The inhibition was 20%.

Question: What about the inhibition [15] of the same molecule?
Answer: The inhibition was 15%.

Question: And the Activity [16]?
Answer: Its Activity is 1.6.

Question: What about the inhibition [17] of the same molecule?
Answer: The inhibition was 3%.

Question: What about the IC50 [18] of the same molecule?
Answer: The IC50 was 29 µM.

Question: And the Activity [19]?
Answer: The Activity was 2.6.

Question: What about the inhibition [20] of the same molecule?
Answer: The inhibition was 60%.

Question: And the inhibition at 72 h, 15 µM [21]?
Answer: Its inhibition at 72 h, 15 µM is 37%.

Question: What about the inhibition at 72 h, 2 µM [22] of the same molecule?
Answer: Its inhibition at 72 h, 2 µM is 3%.

Question: And the inhibition at 10 µM [23]?
Answer: The inhibition at 10 µM was 70%.

Question: What about the IC50 [24] of the same molecule?
Answer: The IC50 was 12 µM.

Question: And the inhibition at 2 µM [25]?
Answer: Its inhibition at 2 µM is 0%.

Question: And the inhibition [26]?
Answer: The inhibition was 40%.

Question: And the Activity [27]?
Answer: Its Activity is 1.4.

Question: What about the inhibition [28] of the same molecule?
Answer: The inhibition was 32%.

Question: And the Activity [29]?
Answer: The Activity was 1.9.

Question: What about the IC50 [2] of the same molecule?
Answer: The IC50 was > 10 µM.

From ChEMBL document CHEMBL1156669, “Aldehyde dehydrogenase inhibitors: alpha,beta-acetylenic N-substituted aminothiolesters are reversible growth inhibitors of normal epithelial but irreversible apoptogens for cancer epithelial cells from human prostate in culture” (Eur J Med Chem, 2008)
